Results from ChEMBL document CHEMBL4024790 (J Med Chem, 2018).
The source made the active and inactive calls. No cut-off for these calls is given here.

Tests used:
Liver = assay: Drug metabolism in rat liver microsomes assessed as 3-(7-methyl-5-(1-methyl-5-(5-(trifluoromethyl)pyridin-2-yl)-1H-pyrazol-4-yl)imidazo[1,5-f][1,2,4]triazin-4-ylamino)propanoic acid formation at 1 to 50 uM after 1 hr by LC-MS/MS analysis; format: ADME, microsome
Method in brief: (§1)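 Rat, dog or human liver microsomes or hepatocytes (P450 0.35–0.5 µM final) incubated with compound at 1, 10 or 50 µM in 100 mM phosphate buffer with 1 mM NADP regenerating system, 37°C for 1 h; quenched with 4 volumes acetonitrile, centrifuged, supernatant evaporated, reconstituted in 5% aqueous acetonitrile and analysed by reversed-phase LC.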

[1] = Drug metabolism in human hepatocytes assessed as 1-(7-methyl-5-(1-methyl-5-(5-(trifluoromethyl)pyridin-2-yl)-1H-pyrazol-4-yl)imidazo[1,5-f][1,2,4]triazin-4-yl)azetidin-3-ol formation at 1 to 50 uM after 1 hr by LC-MS/MS analysis; format: ADME, cell-based, Hepatocyte; method in brief: as §1
Brain = assay: Drug uptake in rat brain at 5 to 250 mg/kg/day, po up to 15 days by microscopic method; format: ADME, organism-based; settings: in vivo, 360 h
Method in brief: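 Exploratory rat toxicity study, oral dosing at 5, 50 and 250 mg/kg/day for up to 15 days, with microscopic examination of heart and vasculature and measurement of plasma and brain exposure.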

Canis familiaris [2] = assay: Cardiotoxicity in dog up to 15 mg/kg/day, po for 14 days by microscopic method; format: toxicity, organism-based, Canis lupus familiaris; settings: in vivo, 336 h
Canis familiaris [3] = species on record: Canis familiaris; assay: Cardiotoxicity in dog up to 1 month by microscopic method; format: toxicity, Canis lupus familiaris
Rattus norvegicus [4] = species on record: Rattus norvegicus; assay: Cardiotoxicity in rat up to 1 month by microscopic method; format: toxicity
Rattus norvegicus [5] = assay: Antipsychotic activity in Long Evans rat at 0.32 to 3.2 mg/kg, sc by conditioned avoidance responding assay; format: functional, organism-based
Method in brief: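 Rats dosed SC at 0.32, 1.0 and 3.2 mg/kg; conditioned avoidance responding also run in combination with risperidone 0.032 mg/kg.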

Rattus norvegicus [6] = assay: Reversal of ketamine-induced working memory deficit in Long Evans rat assessed as unbound brain concentration required to show effect at 0.32 mg/kg, sc by radial arm maze assay; format: functional, organism-based
Method in brief: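 Rats trained in a radial arm maze working-memory task, with deficit induced by ketamine. Compound dosed sc; errors compared with vehicle + ketamine. N = 20–23 per group, Hochberg test. Cbu at the tested doses estimated from satellite pharmacokinetic animals.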

Mus musculus [7] = species on record: Mus musculus; assay: Increase in cGMP level in CD-1 mouse brain hippocampus by immunoassay; format: functional
Method in brief: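 CD-1 mice given compound; brains fixed by focused microwave irradiation, and cortex, striatum and hippocampus dissected and homogenized in 0.5 N HCl, then centrifuged. cGMP in the supernatant measured by enzyme immunoassay. Unbound brain concentration taken from satellite animals. Dose-response and time-course data combined, and a linear Cbu–cGMP model fitted. The Cbu E50 is the projected Cbu giving a 50% rise in cGMP. Statistics by one-way ANOVA with Fisher's PLSD, p<0.05.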

Mus musculus [8] = species on record: Mus musculus; assay: Effect on cAMP level in CD-1 mouse brain striatum by immunoassay; format: functional
Method in brief: (§2)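 CD-1 mice dosed SC (solution in 20% SBE-β-CD with 2 molar equivalents 1N HCl, 1 mL/kg); euthanized by focused microwave irradiation of brain; cortex, striatum, hippocampus homogenized in 0.5 N HCl, centrifuged; cyclic nucleotides in supernatant by enzyme immunoassay. Unbound brain exposure from satellite animals; dose-response and time-course data combined with linear model; one-way ANOVA with Fisher's PLSD.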

Mus musculus [9] = species on record: Mus musculus; assay: Effect on cAMP level in CD-1 mouse brain hippocampus by immunoassay; format: functional; method in brief: as §2
Cytochrome P450 3A = Cytochrome P450 3A (Homo sapiens, UniProt P08684+P20815+Q9HB55+P24462); assay: Inhibition of recombinant human CYP3A; format: ADME; settings: recombinant enzyme
Cytochrome P450 1A2 = target: T1, Cytochrome P450 1A2 (Homo sapiens, UniProt P05177); assay: Time-dependant inhibition of recombinant human CYP1A2; format: ADME; settings: recombinant enzyme
T1 sequence (P05177 whole entry): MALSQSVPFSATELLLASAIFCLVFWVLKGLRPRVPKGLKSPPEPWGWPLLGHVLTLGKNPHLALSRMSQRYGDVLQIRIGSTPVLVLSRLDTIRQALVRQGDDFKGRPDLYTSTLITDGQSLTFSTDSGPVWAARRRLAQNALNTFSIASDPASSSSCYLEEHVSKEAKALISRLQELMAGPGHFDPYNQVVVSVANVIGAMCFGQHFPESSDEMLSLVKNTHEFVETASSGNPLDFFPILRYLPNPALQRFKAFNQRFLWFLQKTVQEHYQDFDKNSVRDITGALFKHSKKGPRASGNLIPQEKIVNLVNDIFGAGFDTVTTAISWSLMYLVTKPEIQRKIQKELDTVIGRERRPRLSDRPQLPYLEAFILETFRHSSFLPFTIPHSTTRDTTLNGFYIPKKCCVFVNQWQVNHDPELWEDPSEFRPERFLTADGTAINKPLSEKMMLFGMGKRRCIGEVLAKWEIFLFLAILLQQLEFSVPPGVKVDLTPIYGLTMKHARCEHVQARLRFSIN

[10] = Ratio of unbound brain concentration to unbound plasma concentration in po dosed Cynomolgus monkey; format: ADME, organism-based, Macaca fascicularis; settings: brain and plasma, read-out: K(p,uu,brain)
[11] = Cmax in Wistar Han rat at 5 mg/kg, po administered via gavage by LC-MS/MS analysis; format: ADME, organism-based; design: dose 5 mg/kg, route oral; settings: in vivo
[12] = Oral bioavailability in Wistar Han rat at 5 mg/kg administered via gavage by LC-MS/MS analysis; format: ADME, organism-based; settings: in vivo
[13] = AUC (0 to infinity) in beagle dog at 5 mg/kg, po administered via gavage by LC-MS/MS analysis; format: ADME, organism-based, Canis lupus familiaris; design: dose 5 mg/kg, route oral, time infinity; settings: in vivo
[14] = AUC (0 to infinity) in beagle dog at 0.3 mg/kg, iv by LC-MS/MS analysis; format: ADME, organism-based, Canis lupus familiaris; design: dose 0.3 mg/kg, route intravenous, time infinity; settings: in vivo
Method in brief: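 Dogs received a single IV dose as a solution in 20% (w/v) sulfobutylether-β-cyclodextrin with hydrochloric acid, at 0.4 mL/kg. Blood was drawn by carotid artery cannula into K3EDTA at set times from 2 min to 24 h. Plasma was acetonitrile-precipitated with internal standard and run by positive-ESI LC-MS/MS against standards of 0.61–1250 ng/mL. AUC was extrapolated from time 0 to infinity.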

Rattus norvegicus [15] = species on record: Rattus norvegicus

Cc1nc(-c2cnn(C)c2-c2ccc(C(F)(F)F)cn2)c2c(N3CCC3)ncnn12 [PF-05180999]
Drug metabolism (Liver): Metabolite_Detected
Drug metabolism [1]: Metabolite_Detected
Drug uptake (Brain): Active
Activity (Canis familiaris [2]): Non-Toxic
Activity (Canis familiaris [3]): Non-Toxic
Activity (Rattus norvegicus [4]): Non-Toxic
Activity (Rattus norvegicus [5]): inactive
Drug uptake(free) (Rattus norvegicus [6]): 12.5 nM
Activity (Mus musculus [7]): Dose-dependent effect
Activity (Mus musculus [8]): inactive
Activity (Mus musculus [9]): inactive
inhibition (INH) (Cytochrome P450 3A): Not Active
TDI (Cytochrome P450 1A2): Not Active
Kp uu [10]: 0.6
Cmax [11]: 363 ng/mL
bioavailability [12]: 44%
AUC(0-inf) [13]: 4120 ng·h/mL
AUC(0-inf) [14]: 431 ng·h/mL
fIC50 (Rattus norvegicus [15]): 9 nM
